Results from ChEMBL document CHEMBL1629545, “A morpholino oligomer targeting highly conserved internal ribosome entry site sequence is able to inhibit multiple species of picornavirus” (Antimicrob Agents Chemother, 2008).
Activity calls are given as the source filed them. The calls are words filed in the database; no cut-off is given here.

What was measured:
Poliovirus 1 = experiment: Antiviral activity against Human poliovirus type 1 infected in Human HeLa cell assessed as inhibition of translation at 10 ug/ml by luciferase reporter gene assay; assay type: functional, organism-based
Procedure, shortened: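 In-cell translation control: HeLa cells electroporated with 20 μg PV1-Luc replicon RNA were placed in medium with 10 μg/ml puromycin at 37°C in 5% CO2. Luciferase in lysates was read by luminometer at hourly time points after transfection. Two experiments were averaged.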

HeLa [1] = experiment: Cytotoxicity against human HeLa cells 10 uM after 24 hrs by MTS assay; assay type: cell-based
Procedure, shortened: (§1)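 HeLa cells at ~80% confluence, uninfected, exposed to 1–100 μM PPMO or water (mock) in serum-free DMEM-F-12 (1:1) for 24 h. MTS reagent was added for 4 h and absorbance read at 492 nm. Viability was expressed as percent of water-treated cells (set to 100%), averaged over 12 wells.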

HeLa [2] = experiment: Cytotoxicity against human HeLa cells at 10 uM after 48 hrs by MTS assay; assay type: cell-based
Procedure, shortened: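 Time-course viability: uninfected HeLa cells were kept in 10 μM PPMO in DMEM-F-12 and assayed at time points from 10 to 69 h after treatment began. Read-out was the MTS reagent for 4 h with absorbance at 492 nm. Results are given as percent of water-mock cells, each point the mean of 12 wells.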

HeLa [3] = experiment: Cytotoxicity against human HeLa cells at 10 uM by MTS assay; assay type: cell-based; procedure, shortened: as §1
SK-N-MC = experiment: Cytotoxicity against human SK-N-MC cell at 10 uM after 24 hrs by MTS assay; assay type: cell-based
Vero = experiment: Cytotoxicity against African green monkey Vero cells at 10 uM after 24 hrs by MTS assay; assay type: cell-based; details: chlorocebus sabaeus

## Cc1cn([C@H]2CN(P(=O)(OC[C@@H]3CN(P(=O)(OC[C@@H]4CN(P(=O)(OC[C@@H]5CNC[C@H](n6ccc(N)nc6=O)O5)N(C)C)C[C@H](n5cnc6c(N)ncnc65)O4)N(C)C)C[C@H](n4ccc(N)nc4=O)O3)N(C)C)C[C@@H](COP(=O)(N(C)C)N3C[C@@H](COP(=O)(N(C)C)N4C[C@@H](COP(=O)(N(C)C)N5C[C@@H](COP(=O)(N(C)C)N6C[C@@H](COP(=O)(N(C)C)N7C[C@@H](COP(=O)(N(C)C)N8C[C@@H](COP(=O)(N(C)C)N9C[C@@H](COP(=O)(N(C)C)N%10C[C@@H](COP(=O)(N(C)C)N%11C[C@@H](COP(=O)(N(C)C)N%12C[C@@H](COP(=O)(N(C)C)N%13C[C@@H](COP(=O)(N(C)C)N%14C[C@@H](COP(=O)(N(C)C)N%15C[C@@H](COP(=O)(N(C)C)N%16C[C@@H](COP(=O)(N(C)C)N%17C[C@@H](COP(=O)(N(C)C)N%18C[C@@H](COP(=O)(N(C)C)N%19C[C@@H](COP(=O)(N(C)C)N%20C[C@@H](COP(=O)(N(C)C)N%21C[C@@H](COP(=O)(N(C)C)N%22C[C@@H](COP(=O)(N(C)C)N%23CCN(C(=O)CCNC(=O)CCCCCNC(=O)[C@H](CCCNC(=N)N)NC(=O)CCCCCNC(=O)[C@H](CCCNC(=N)N)NC(=O)[C@H](CCCNC(=N)N)NC(=O)CCCCCNC(=O)[C@H](CCCNC(=N)N)NC(=O)[C@H](CCCNC(=N)N)NC(=O)CCCCCNC(=O)[C@H](CCCNC(=N)N)NC(=O)[C@H](CCCNC(=N)N)NC(=O)CCCCCNC(=O)[C@@H](N)CCCNC(=N)N)CC%23)O[C@@H](n%23ccc(N)nc%23=O)C%22)O[C@@H](n%22cnc%23c(N)ncnc%23%22)C%21)O[C@@H](n%21cnc%22c(N)ncnc%22%21)C%20)O[C@@H](n%20ccc(N)nc%20=O)C%19)O[C@@H](n%19cnc%20c(=O)[nH]c(N)nc%20%19)C%18)O[C@@H](n%18ccc(N)nc%18=O)C%17)O[C@@H](n%17cnc%18c(N)ncnc%18%17)C%16)O[C@@H](n%16cnc%17c(=O)[nH]c(N)nc%17%16)C%15)O[C@@H](n%15ccc(N)nc%15=O)C%14)O[C@@H](n%14ccc(N)nc%14=O)C%13)O[C@@H](n%13cc(C)c(=O)[nH]c%13=O)C%12)O[C@@H](n%12cnc%13c(=O)[nH]c(N)nc%13%12)C%11)O[C@@H](n%11cnc%12c(=O)[nH]c(N)nc%12%11)C%10)O[C@@H](n%10cnc%11c(N)ncnc%11%10)C9)O[C@@H](n9ccc(N)nc9=O)C8)O[C@@H](n8ccc(N)nc8=O)C7)O[C@@H](n7cnc8c(N)ncnc87)C6)O[C@@H](n6ccc(N)nc6=O)C5)O[C@@H](n5ccc(N)nc5=O)C4)O[C@@H](n4cnc5c(=O)[nH]c(N)nc54)C3)O2)c(=O)[nH]c1=O (stereo partly specified)
Poliovirus 1
  Activity: inactive
HeLa [1]
  Activity: Toxic
HeLa [2]
  Activity: Toxic
HeLa [3]
  Activity: Non-toxic
SK-N-MC
  Activity: Non-toxic
Vero
  Activity: Non-toxic
